Consider five molecules from paper PMC3786212 (Structure (London, England : 1993), 2012).

The target of assay [1] is UBE2F^NAc, N-terminally acetylated UBE2F (human) (UniProt Q969M7). In words: ITC. In general terms: In ITC the heat of successive injections is recorded.
For assay [2], the target named is DCNL2^P (DCNL2 PONY domain) (Homo sapiens, UniProt Q6PH85). In words: ITC binding to DCNL2 PONY domain. Particulars: full-length UBE2F protein, pH 7.0, 16 °C. The procedure, abridged: (§1)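 Buffer-matched by NAP-5 desalting into 25 mM HEPES, 125 mM NaCl, 1 mM BME, pH 7.0. N-terminally acetylated UBE2F in cell at 100 µM final, 16 °C. PONY domain (1 mM) injected as 2.5 µl, 5 s injections at 3 min intervals. Heats and Kd from fits of integrated data. At least two independent runs; values from one run.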

Assay [3] has as its target DCNL1^P (DCNL1 PONY domain) (Homo sapiens, UniProt Q96GG9). The assay can be described thus: ITC binding to DCNL1 PONY domain. Particulars: full-length UBE2F protein, pH 7.0, 16 °C. The procedure, abridged: as §1
Assay [4] addresses T1, DCNL5^P (DCNL5 PONY domain) (Homo sapiens, UniProt Q9BTE7).
T1 sequence (Q9BTE7 46-232 limits assumed): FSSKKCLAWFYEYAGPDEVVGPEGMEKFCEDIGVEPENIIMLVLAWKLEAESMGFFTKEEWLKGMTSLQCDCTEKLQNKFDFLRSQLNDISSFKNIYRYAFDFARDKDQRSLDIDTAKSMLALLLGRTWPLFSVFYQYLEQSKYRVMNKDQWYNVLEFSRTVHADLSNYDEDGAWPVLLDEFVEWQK
The assay can be described thus: ITC binding to DCNL5 PONY domain. Particulars: full-length UBE2F protein, pH 7.0, 16 °C. The procedure, abridged:
as §1

The target in assay [5] is T2, DCNL4^P (DCNL4 PONY domain) (Homo sapiens, UniProt Q92564).
T2 sequence (Q92564 101-287 limits assumed): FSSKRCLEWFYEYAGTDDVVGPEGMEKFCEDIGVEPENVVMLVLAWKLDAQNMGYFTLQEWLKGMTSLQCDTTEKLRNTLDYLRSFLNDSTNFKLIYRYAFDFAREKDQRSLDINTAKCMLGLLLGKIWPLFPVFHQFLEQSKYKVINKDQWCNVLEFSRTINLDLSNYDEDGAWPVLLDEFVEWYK
In words: ITC binding to DCNL4 PONY domain. The conditions noted are these: full-length UBE2F protein, pH 7.0, 16 °C. In outline: as §1

DCNL2^P (DCNL2 PONY domain), sequence (Q6PH85 60-248 limits assumed): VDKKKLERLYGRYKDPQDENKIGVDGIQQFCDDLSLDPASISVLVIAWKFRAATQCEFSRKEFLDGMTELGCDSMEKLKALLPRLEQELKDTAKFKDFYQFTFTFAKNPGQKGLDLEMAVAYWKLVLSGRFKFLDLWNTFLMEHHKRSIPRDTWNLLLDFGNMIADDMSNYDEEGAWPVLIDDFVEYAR
DCNL1^P (DCNL1 PONY domain), sequence (Q96GG9 60-248 limits assumed): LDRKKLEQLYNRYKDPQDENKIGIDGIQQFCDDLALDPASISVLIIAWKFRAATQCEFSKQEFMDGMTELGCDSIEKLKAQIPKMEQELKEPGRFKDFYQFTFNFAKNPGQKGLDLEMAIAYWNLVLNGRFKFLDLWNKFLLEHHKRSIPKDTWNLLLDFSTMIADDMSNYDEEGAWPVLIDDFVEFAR

Regarding “DCNL3 PONY domain (DCNL3^P) (from UniProt Q8IWE4 86-304) (domain or fragment)”, in assay [1], the Kd is 1000 nM.
For the molecule “DCNL1 PONY domain (DCNL1^P) (from UniProt Q96GG9 62-259) (domain or fragment)”, the fold decrease in binding against DCNL3^P in assay [1] came to 5 fold.
Same read-out and setting: next, “DCNL2 PONY domain (DCNL2^P) (from UniProt Q6PH85 62-259) (domain or fragment)”: 5 fold.

B1: UBE2F^NAc: N-terminally acetylated human UBE2F, NEDD8 E2, expressed in insect cells (protein)
chain: MLTLASKLKRDDGLKGSRTAATASDSTRRVSVRDKLLVKEVAELEANLPCTCKVHFPDPNKLHCFQLTVTPDEGYYQGGKFQFETEVPDAYNMVPPKVKCLTKIWHPNITETGEICLSLLREHSIDGTGWAPTRTLKDVVWGLNSLFTDLLNFDDPLNIEAAEHHLRDKEDFRNKVDDYIKRYAR
modifications: N-terminal methionine retained and N-terminally acetylated; left off: His tag, C-terminal, state not stated
For B1, the “fold decrease in binding relative to DCNL3^P” value in assay [2] and in assay [3] was 5 fold each time. For the same molecule, the Kd entry in assay [4] and in assay [5] was “too high for us to measure” each time.

B2: unacetylated UBE2F: UBE2F prepared in E. coli as SUMO fusion, unacetylated N-terminal Met (protein)
chain: MLTLASKLKRDDGLKGSRTAATASDSTRRVSVRDKLLVKEVAELEANLPCTCKVHFPDPNKLHCFQLTVTPDEGYYQGGKFQFETEVPDAYNMVPPKVKCLTKIWHPNITETGEICLSLLREHSIDGTGWAPTRTLKDVVWGLNSLFTDLLNFDDPLNIEAAEHHLRDKEDFRNKVDDYIKRYAR
modifications: left off: SUMO, N-terminal, cleaved
With B2, the “binding (ITC)” value in assay [2] and in assay [3] was “could not measure binding” in each case. The Kd entry in assay [4] and in assay [5] was “could not measure binding” throughout.

As a reminder, the Kd is the concentration at which binding is half-saturated. The low end stands for a tighter complex, the high end for a looser complex.
